Laboratory results from ChEMBL document CHEMBL5154815, “A Series of Substituted Bis-Aminotriazines Are Activators of the Natriuretic Peptide Receptor C” (J Med Chem, 2022).
≈ marks a conversion by molar mass, not a printed value. Calls of active or inactive are those of the source. No cut-off for these calls is given here.

Columns and labels:
[1] = Half life in fasted C57BL/6 mouse at 10 mg/kg, po by LC-MS/MS analysis; format: ADME, organism-based; settings: in vivo
[2] = biological target: T1, Cytochrome P450 2C8 (Homo sapiens, UniProt P10632); assay: Inhibition of CYP2C8 in human liver microsomes using amodiaquine as a substrate preincubated for 10 mins followed by NADPH addition and measured after 10 mins by LC/MS/MS analysis
T1 sequence (P10632 whole entry): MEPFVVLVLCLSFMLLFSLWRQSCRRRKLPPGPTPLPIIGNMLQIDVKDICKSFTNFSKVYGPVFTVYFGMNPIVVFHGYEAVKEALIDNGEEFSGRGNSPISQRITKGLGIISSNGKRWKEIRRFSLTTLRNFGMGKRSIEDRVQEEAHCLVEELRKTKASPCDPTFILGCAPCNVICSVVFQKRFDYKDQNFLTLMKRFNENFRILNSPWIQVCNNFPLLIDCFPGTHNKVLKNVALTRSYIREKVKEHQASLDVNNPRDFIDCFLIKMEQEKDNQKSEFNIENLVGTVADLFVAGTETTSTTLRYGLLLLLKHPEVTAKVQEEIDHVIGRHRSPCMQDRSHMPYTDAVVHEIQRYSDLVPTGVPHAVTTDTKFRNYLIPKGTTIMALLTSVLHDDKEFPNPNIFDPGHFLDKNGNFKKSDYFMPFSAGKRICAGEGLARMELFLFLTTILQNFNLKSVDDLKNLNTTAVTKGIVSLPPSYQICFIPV

[3] = biological target: T2, Atrial natriuretic peptide receptor 3 (Homo sapiens) (UniProt P17342); assay: Agonist activity at NPRC in human Hela cells assessed as decrease in forskolin-induced cAMP level at 100 uM relative to control; format: cell-based; set-up: scale not given: the % may be the effect or the level left
T2 sequence (whole entry): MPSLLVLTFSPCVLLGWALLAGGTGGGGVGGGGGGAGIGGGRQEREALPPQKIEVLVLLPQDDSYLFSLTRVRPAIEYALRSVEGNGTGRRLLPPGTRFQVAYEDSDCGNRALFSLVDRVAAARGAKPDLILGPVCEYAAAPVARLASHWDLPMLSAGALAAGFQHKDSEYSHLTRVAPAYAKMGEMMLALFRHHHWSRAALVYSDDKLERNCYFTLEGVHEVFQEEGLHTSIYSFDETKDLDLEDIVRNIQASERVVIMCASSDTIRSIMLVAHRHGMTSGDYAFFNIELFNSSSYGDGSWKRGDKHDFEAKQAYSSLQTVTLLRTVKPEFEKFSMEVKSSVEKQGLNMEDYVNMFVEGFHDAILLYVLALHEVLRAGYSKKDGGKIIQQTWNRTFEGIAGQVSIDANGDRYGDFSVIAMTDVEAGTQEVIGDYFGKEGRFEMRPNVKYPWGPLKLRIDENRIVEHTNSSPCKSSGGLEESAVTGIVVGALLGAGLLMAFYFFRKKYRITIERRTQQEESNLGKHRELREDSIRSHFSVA

[4] = Mean residence time (0 to infinity) in fasted C57BL/6 mouse at 3 mg/kg, iv by LC-MS/MS analysis; settings: in vivo
[5] = rat, hepatocytes, 20 min, 1 µM
[6] = biological target: T3, Cytochrome P450 1A2 (Homo sapiens, UniProt P05177); assay: Inhibition of CYP1A2 in human liver microsomes using phenacetin as substrate preincubated for 10 mins followed by NADPH addition and measured after 10 mins by LC/MS/MS analysis
T3 sequence (P05177 whole entry): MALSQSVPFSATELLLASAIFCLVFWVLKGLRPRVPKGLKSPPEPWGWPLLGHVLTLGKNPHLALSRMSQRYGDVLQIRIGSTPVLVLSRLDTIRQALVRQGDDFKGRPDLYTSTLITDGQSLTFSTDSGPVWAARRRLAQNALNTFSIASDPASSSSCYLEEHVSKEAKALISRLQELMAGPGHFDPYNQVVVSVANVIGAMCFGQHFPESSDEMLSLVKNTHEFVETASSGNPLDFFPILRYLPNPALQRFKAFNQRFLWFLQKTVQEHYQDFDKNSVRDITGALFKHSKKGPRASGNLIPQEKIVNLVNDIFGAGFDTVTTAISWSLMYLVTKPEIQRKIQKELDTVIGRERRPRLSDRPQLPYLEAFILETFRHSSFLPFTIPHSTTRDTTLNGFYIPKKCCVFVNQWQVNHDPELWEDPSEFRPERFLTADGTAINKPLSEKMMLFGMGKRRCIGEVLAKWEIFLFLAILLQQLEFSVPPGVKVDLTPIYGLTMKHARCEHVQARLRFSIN

[7] = biological target: T4, Atrial natriuretic peptide receptor 3 (Rattus norvegicus) (UniProt P41740); assay: Agonist activity at NPRC in rat small mesenteric arteries assessed as inhibition of cANF4-23 induced vasorelaxation in presence of osteocrin by Organ bath assay; format: tissue-based; settings: Artery, filed as agonist
T4 sequence (whole entry): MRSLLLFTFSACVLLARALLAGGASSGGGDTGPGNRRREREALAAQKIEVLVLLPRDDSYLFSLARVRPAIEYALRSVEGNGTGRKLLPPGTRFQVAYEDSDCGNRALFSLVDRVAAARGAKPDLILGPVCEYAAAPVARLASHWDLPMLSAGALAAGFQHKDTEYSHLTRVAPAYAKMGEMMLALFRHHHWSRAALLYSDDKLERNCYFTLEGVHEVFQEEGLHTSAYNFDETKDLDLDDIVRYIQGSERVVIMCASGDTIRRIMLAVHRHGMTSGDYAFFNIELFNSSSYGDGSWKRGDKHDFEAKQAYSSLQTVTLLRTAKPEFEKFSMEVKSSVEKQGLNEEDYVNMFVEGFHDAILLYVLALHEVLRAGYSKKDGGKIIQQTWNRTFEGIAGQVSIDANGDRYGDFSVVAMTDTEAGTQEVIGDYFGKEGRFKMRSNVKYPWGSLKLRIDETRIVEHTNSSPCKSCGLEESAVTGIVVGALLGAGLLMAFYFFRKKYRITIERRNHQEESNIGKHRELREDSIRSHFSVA
Procedure, shortened: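 Small mesenteric artery rings from male Wistar rats in classical tissue-bath pharmacology. Vessels were preincubated 15 min with M372049 10 μM or osteocrin 100 nM before the vasorelaxant response to test agents was assessed.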

[8] = biological target: T5, Atrial natriuretic peptide receptor 3 (Rattus norvegicus, UniProt P41740); assay: Agonist activity at NPRC in rat small mesenteric arteries assessed as vasorelaxation by Organ bath assay; format: tissue-based, Artery
T5 sequence (P41740 whole entry): T4 sequence (whole entry)

[9] = Oral bioavailability in fasted C57BL/6 mouse at 10 mg/kg by LC-MS/MS analysis; format: ADME, organism-based; settings: in vivo
[10] = Solubility of compound in PBS at 10 mM after 3 hrs by UV analysis; settings: buffer, 10000 µM
[11] = biological target: T5, Atrial natriuretic peptide receptor 3; assay: Agonist activity at NPRC in rat aorta assessed as vasorelaxation by Organ bath assay; format: tissue-based
[12] = biological target: Cytochrome P450 2C19 (Homo sapiens, UniProt P33261); assay: Inhibition of CYP2C19 in human liver microsomes using S-mephenytoin as substrate preincubated for 10 mins followed by NADPH addition and measured after 20 mins by LC/MS/MS analysis
Sequence of Cytochrome P450 2C19 (P33261 whole entry): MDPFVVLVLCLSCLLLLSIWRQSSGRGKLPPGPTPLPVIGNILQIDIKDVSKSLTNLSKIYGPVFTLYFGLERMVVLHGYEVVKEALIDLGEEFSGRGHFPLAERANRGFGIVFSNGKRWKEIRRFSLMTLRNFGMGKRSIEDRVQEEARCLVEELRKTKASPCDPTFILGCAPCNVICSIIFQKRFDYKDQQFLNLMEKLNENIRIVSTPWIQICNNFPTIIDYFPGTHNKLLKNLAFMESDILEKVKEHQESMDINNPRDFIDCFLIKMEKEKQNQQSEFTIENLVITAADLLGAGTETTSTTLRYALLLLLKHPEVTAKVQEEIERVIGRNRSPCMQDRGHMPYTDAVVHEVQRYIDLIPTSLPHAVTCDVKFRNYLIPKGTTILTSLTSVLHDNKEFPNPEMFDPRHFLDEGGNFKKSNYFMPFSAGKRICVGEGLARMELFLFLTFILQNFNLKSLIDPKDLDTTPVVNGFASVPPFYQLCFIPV

[13] = Mean residence time (0 to infinity) in fasted C57BL/6 mouse at 10 mg/kg, po by LC-MS/MS analysis; settings: in vivo

## CC(=O)Nc1ccc(Nc2ncnc(NCCC(=O)OC(C)(C)C)n2)cc1
[1]
  half-life: 1.37 h
[2]
  IC50: > 50 µM
[3]
  Activity: 37.7%
[4]
  MRT inf: 0.262 h
[5]
  t1/2: 1.952 h
[6]
  IC50: > 50 µM
[7]
  Activity: Active
[8]
  EC50: 0.86 µM
[9]
  F: 43.8%
[10]
  solubility: 71.17 mg/mL (≈ 191 mM)
[11]
  EC50: 15.5 µM
[12]
  IC50: > 50 µM
[13]
  MRT inf: 1.33 h
